{"data": "Experimental data collected from several papers", "CDK1": "Cyclin-dependent kinase 1 (CDK1, Homo sapiens, UniProt P06493)", "CDK9": "Cyclin-dependent kinase 9 (CDK9, Homo sapiens, UniProt P50750)", "note": "Compare with care: the assays were run in different laboratories."}
{"SMILES": "Cc1cc2c(C(N)=O)c(N)n(-c3c(C)ccc(O)c3C)c2nc1C", "target": "Proto-oncogene tyrosine-protein kinase Src (SRC, Homo sapiens, UniProt P12931)", "test": "enzyme activity, inhibitor, TR-FRET", "setting": "10 µM", "measurement": "inhibition", "value": "101%"}
{"SMILES": "C[C@H]1CN(c2ccc(C3CCC(=O)NC3=O)cc2F)CCN1CC12CCC(NS(=O)(=O)c3ccc(Nc4ncc(C(F)(F)F)c(N5CCC[C@](C)(O)C5)n4)c(F)c3)(CC1)CO2 (stereo partly shown)", "target": "CDK1", "test": "protein level, degrader, western blot", "test system": "TOV21G", "measurement": "Dmax", "value": "32%"}
{"SMILES": "CCCCC(=O)Nc1ccc(-c2ccc3ncn(CCC)c(=O)c3c2)cn1", "target": "Ankyrin repeat and protein kinase domain-containing protein 1 (ANKK1, Homo sapiens, UniProt Q8NFD2)", "test": "binding, competition with immobilised ligand", "setting": "0.5 µM", "measurement": "remaining binding", "value": "100%"}
{"SMILES": "COc1ccc2oc(-c3ccc4nc(N)oc4c3)c/c(=N\\c3ccccc3NC(=O)CCN)c2c1", "target": "5'-AMP-activated protein kinase catalytic subunit alpha-2 (PRKAA2, Homo sapiens, UniProt P54646)", "test": "binding", "setting": "1 µM", "measurement": "remaining binding", "value": "103%"}
{"SMILES": "CC(C)(C)c1cnc(CSc2cnc(NC(=O)C3CCN(C(=O)CCCCCCCCCCN4Cc5cc6c(cc5C4)C(=O)N(C4CCC(=O)NC4=O)C6=O)CC3)s2)o1 (stereo not shown)", "target": "CDK9", "test": "protein level, degrader, western blot", "test system": "TC-71", "setting": "25 nM", "measurement": "inhibition", "value": "89.1%"}
{"SMILES": "C#Cc1cc(-c2cc(Nc3nc(N[C@@H](C)c4ccc(F)cn4)ncc3Cl)n[nH]2)ccc1C=O", "target": "Phosphorylase b kinase gamma catalytic chain, skeletal muscle/heart isoform (PHKG1, Homo sapiens, UniProt Q16816)", "test": "enzyme activity, inhibitor", "setting": "0.2 µM", "measurement": "inhibition", "value": "80.2%"}
{"SMILES": "C[C@]1(O)CCCN(c2nc(Nc3ccc(S(=O)(=O)N[C@H]4CC[C@H](CN5CCN(c6ccc(C7CCC(=O)NC7=O)cc6F)CC5)CC4)cc3F)ncc2C(F)(F)F)C1 (stereo partly shown)", "target": "CDK1", "test": "protein level, degrader, western blot", "test system": "TOV21G", "measurement": "Dmax", "value": "82%"}
{"SMILES": "CCN(CC)CCNC(=O)c1ccc(NCN2C(=O)NC(c3ccccc3)(c3ccccc3)C2=O)cc1", "target": "Mitogen-activated protein kinase 3 (MAPK3, Homo sapiens, UniProt P27361)", "test": "enzyme activity, inhibitor, ADP detection", "setting": "10 µM", "measurement": "inhibition", "value": "43.6%"}
{"SMILES": "CN1C(=O)CCC(N2C(=O)c3cc4c(cc3C2=O)CN(CCCCCCCC(=O)N2CCC(C(=O)Nc3ncc(SCc5ncc(C(C)(C)C)o5)s3)CC2)C4)C1=O (stereo not shown)", "target": "CDK9", "test": "protein level, degrader, western blot", "test system": "TC-71", "setting": "25 nM", "measurement": "inhibition", "value": "5.1%"}
{"SMILES": "C[C@]1(O)CCCN(c2nc(Nc3ccc(S(=O)(=O)N[C@H]4CC[C@H](CN5CCN(c6ccc(C7CCC(=O)NC7=O)c(F)c6)CC5)CC4)cc3F)ncc2C(F)(F)F)C1 (stereo partly shown)", "target": "CDK1", "test": "protein level, degrader, western blot", "test system": "TOV21G", "measurement": "Dmax", "value": "73%"}
{"SMILES": "C1=C/COCc2cc(ccc2OCCN2CCCC2)Nc2nccc(n2)-c2cccc(c2)COC/1", "target": "Tyrosine-protein kinase Mer (MERTK, Homo sapiens, UniProt Q12866)", "test": "binding", "setting": "0.1 µM", "measurement": "remaining binding", "value": "80%"}
{"SMILES": "Cc1cc(O)c(-c2ccc([C@@H](C)CN(C)C)cc2)c2c1[nH]c(=O)c1sccc12", "target": "Dual specificity mitogen-activated protein kinase kinase 7 (MAP2K7, Homo sapiens, UniProt O14733)", "test": "enzyme activity, inhibitor", "setting": "0.1 µM", "measurement": "inhibition", "value": "4.47%"}
{"SMILES": "NC/C(=C\\F)COc1cccc(Cn2c(=S)[nH]c(=O)c3[nH]cnc32)c1", "target": "Myeloperoxidase (Mus musculus, UniProt P11247)", "test": "enzyme activity, inhibitor", "setting": "0.25 µM", "measurement": "remaining activity", "value": "9.08%"}
